Active and inactive are the calls of the source. The calls are words filed in the database; no cut-off is given here.
How the values were obtained:
[1] = target: T1, Peptidoglycan D,D-transpeptidase MrdA (Escherichia coli K-12) (UniProt P0AD65); experiment: (§1) Inhibition of bocillin-FL binding to Escherichia coli K12 NusA-fused/His6-tagged PBP2 (57 to 615 residues) expressed in Escherichia coli BL21(DE3) preincubated for 30 mins followed by bocillin-FL addition by RT-fluorescence anisotropy method
T1 sequence (whole entry): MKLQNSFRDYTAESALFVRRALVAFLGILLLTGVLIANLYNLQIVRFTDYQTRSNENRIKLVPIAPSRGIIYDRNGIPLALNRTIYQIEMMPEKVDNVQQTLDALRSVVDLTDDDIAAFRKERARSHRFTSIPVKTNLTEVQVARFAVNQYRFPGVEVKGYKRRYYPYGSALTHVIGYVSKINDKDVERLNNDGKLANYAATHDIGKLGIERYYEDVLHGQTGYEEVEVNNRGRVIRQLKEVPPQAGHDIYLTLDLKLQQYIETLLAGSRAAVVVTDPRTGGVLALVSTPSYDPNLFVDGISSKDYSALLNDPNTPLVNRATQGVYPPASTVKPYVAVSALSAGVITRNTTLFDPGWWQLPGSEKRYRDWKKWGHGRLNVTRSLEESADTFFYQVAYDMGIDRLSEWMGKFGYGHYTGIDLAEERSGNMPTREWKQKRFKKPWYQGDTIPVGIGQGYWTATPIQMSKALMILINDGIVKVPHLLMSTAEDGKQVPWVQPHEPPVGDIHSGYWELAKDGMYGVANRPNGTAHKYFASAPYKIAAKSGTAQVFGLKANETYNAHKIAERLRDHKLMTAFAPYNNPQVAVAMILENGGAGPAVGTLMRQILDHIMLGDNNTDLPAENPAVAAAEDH

[2] = target: T2, Penicillin-binding protein 1A (Escherichia coli K-12) (UniProt P02918); experiment: Inhibition of Escherichia coli PBP1a
T2 sequence (whole entry): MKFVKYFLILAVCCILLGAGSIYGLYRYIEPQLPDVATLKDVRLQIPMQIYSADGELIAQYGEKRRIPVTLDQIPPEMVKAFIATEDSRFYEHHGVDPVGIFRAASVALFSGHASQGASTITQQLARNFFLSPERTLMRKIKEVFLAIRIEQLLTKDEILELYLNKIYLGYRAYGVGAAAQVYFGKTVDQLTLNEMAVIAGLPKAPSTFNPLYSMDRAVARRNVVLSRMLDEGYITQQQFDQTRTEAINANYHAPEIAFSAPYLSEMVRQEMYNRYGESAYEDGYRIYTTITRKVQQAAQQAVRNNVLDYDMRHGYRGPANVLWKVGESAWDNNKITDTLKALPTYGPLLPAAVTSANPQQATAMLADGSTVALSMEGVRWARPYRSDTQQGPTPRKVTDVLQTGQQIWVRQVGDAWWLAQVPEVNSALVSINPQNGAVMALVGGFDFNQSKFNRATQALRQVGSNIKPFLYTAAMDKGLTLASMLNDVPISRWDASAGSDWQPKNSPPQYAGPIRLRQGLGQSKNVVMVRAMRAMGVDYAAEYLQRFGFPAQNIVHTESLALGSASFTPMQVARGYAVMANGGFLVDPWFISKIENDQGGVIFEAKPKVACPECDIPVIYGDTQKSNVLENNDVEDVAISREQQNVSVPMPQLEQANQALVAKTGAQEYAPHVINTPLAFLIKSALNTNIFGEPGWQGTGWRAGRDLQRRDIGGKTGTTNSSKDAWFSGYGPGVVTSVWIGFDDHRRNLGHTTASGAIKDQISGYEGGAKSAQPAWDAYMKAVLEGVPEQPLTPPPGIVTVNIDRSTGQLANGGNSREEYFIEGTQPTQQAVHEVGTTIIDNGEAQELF

[3] = target: T3, Penicillin-binding protein 1B (Escherichia coli K-12) (UniProt P02919); experiment: Inhibition of Escherichia coli PBP1b
T3 sequence (whole entry): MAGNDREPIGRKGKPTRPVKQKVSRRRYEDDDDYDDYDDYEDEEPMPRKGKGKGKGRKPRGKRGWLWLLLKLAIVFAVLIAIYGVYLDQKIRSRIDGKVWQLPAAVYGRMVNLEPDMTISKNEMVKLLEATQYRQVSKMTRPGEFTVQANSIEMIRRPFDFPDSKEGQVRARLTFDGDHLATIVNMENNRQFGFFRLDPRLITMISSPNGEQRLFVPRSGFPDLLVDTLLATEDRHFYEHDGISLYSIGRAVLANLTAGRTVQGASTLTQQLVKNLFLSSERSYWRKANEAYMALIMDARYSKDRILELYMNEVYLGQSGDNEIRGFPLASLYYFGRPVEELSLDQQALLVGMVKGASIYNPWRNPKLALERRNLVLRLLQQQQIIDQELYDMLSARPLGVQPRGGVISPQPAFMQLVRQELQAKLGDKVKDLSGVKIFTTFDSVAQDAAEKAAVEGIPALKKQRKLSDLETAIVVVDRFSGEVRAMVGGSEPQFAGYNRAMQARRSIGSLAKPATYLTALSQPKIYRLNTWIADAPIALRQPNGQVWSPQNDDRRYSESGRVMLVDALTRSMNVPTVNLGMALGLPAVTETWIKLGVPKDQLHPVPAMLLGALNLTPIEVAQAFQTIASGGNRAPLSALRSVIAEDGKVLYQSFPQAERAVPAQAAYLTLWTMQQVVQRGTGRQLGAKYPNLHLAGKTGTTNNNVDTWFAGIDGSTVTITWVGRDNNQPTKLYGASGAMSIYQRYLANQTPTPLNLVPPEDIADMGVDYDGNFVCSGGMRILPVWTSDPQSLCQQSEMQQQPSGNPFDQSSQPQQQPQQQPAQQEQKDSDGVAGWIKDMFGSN

Escherichia coli [4] = experiment: Inhibition of Escherichia coli PBP3
Pseudomonas aeruginosa = experiment: Antibacterial activity against Pseudomonas aeruginosa UFR49 measured after 16 to 20 hrs by broth microdilution method; type: functional
[5] = target: T4, Peptidoglycan D,D-transpeptidase MrdA (Escherichia coli K-12, UniProt P0AD65); experiment: as §1
T4 sequence (P0AD65 whole entry): T1 sequence (whole entry)

Escherichia coli [6] = experiment: Antibacterial activity against Escherichia coli UFR39 measured after 16 to 20 hrs by broth microdilution method; type: functional
Method in brief: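 Broth microdilution MICs following CLSI M7-A7, run against genotyped carbapenem-resistant E. coli and P. aeruginosa strains.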

Row | SMILES | inhibition [1] | inhibition [2] | inhibition [3] | inhibition (Escherichia coli [4]) | MIC (Pseudomonas aeruginosa) | IC50 [5] | MIC (Escherichia coli [6])
1 | O=C1N2CC=C(c3ncco3)C(C2)N1OS(=O)(=O)[O-].[Na+] (stereo not given) |  |  |  |  | > 32 µg/mL |  | 
2 | O=C1N2CC=C(c3cnoc3)C(C2)N1OS(=O)(=O)[O-].[Na+] (stereo not given) |  |  |  |  | > 32 µg/mL | 17 nM | 
3 | O=C1N2CC=C(c3cnco3)C(C2)N1OS(=O)(=O)[O-].[Na+] (stereo not given) |  | inactive | inactive | inactive | > 32 µg/mL | 25 nM | 4 µg/mL
4 | O=C1N2CC=CC(C2)N1OS(=O)(=O)[O-].[Na+] (stereo not given) |  | inactive | inactive | inactive | > 32 µg/mL | 570 nM | 16 µg/mL

Continued, values first:

Row | inhibition [1] | inhibition [2] | inhibition [3] | inhibition (Escherichia coli [4]) | MIC (Pseudomonas aeruginosa) | IC50 [5] | MIC (Escherichia coli [6]) | SMILES
5 | Active | inactive | inactive | inactive | > 32 µg/mL |  |  | O=C1N2CC=C(c3ccncc3)C(C2)N1OS(=O)(=O)[O-].[Na+] (stereo not given)
6 | Active | inactive | inactive | inactive | > 32 µg/mL |  |  | O=C1N2CC=C(c3ccccn3)C(C2)N1OS(=O)(=O)[O-].[Na+] (stereo not given)
